Ends that are not written are not given here.
Experiments:
[1] = Vital signs after single oral dose, phase I study; type: in vivo, human; details: 24 h post dose, healthy subjects, mean ± SD, n = 4
Procedure, shortened: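 In cohorts of four drug and two placebo (sterile water) subjects, a single oral solution was taken at 08:00 after an overnight fast, followed by 200 ml water. Blood pressure, heart rate, pulse oximetry, temperature and breathing rate were recorded pre-dose and at 0.25–24 h post dose. Values were reported as mean ± SD (range) and compared against placebo.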

[2] = Urinalysis, phase I study; type: in vivo, human; details: healthy subjects, n = 4
Procedure, shortened: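 Healthy volunteers were randomized within each dose cohort to oral drug solution in sterile water (four subjects) or sterile-water placebo (two subjects). They fasted from midnight, were dosed at 08:00 and had no food for 2 h afterwards. Urinalysis was done before dosing and 24 h after. Dipstick-type read-outs were compared with normal ranges or indications.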

Safety and tolerability = type: in vivo, human; details: healthy subjects, 12-lead ECG at 1, 3, 6 and 12 h post dose, all cohorts
Procedure, shortened: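 Single-blind, randomized, placebo-controlled dose escalation in healthy adults. Each cohort of six had four on drug and two on sterile-water placebo. Drug was dissolved in sterile water and drunk standing, then 200 ml water, at 08:00 after fasting from midnight. A 12-lead ECG was taken pre-dose and at 1, 3, 6 and 12 h. Vital signs and clinical laboratory tests were also monitored.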

[3] = intravenously administered into rats; ref unpublished preclinical toxicological data; cited from earlier work
Caco-2 monolayer = details: cited from earlier work
[4] = 0.08 mg/kg single oral dose, 0 h pre dose (baseline)
[5] = 0.08 mg/kg single oral dose, 24 h post dose
[6] = 0.7 mg/kg single oral dose, 0 h pre dose (baseline)
[7] = 0.7 mg/kg single oral dose, 24 h post dose

Urine bilirubin [2, 4]: Negative | Urine glucose [2, 4]: Normal | Urine haemoglobin [2, 4]: Negative | Urine ketones [2, 4]: Negative | Urine nitrite [2, 4]: Negative | Urine protein [2, 4]: Negative | Urine urobilinogen [2, 4]: Normal | Urine bilirubin [2, 5]: Negative | Urine glucose [2, 5]: Normal | Urine haemoglobin [2, 5]: Negative | Urine ketones [2, 5]: Negative | Urine nitrite [2, 5]: Negative | Urine protein [2, 5]: Negative | Urine urobilinogen [2, 5]: Normal | Urine bilirubin [2, 6]: Negative | Urine glucose [2, 6]: normal | Urine haemoglobin [2, 6]: Negative | Urine ketones [2, 6]: Negative | Urine nitrite [2, 6]: Negative | Urine protein [2, 6]: Negative | Urine urobilinogen [2, 6]: Normal | Urine bilirubin [2, 7]: Negative | Urine glucose [2, 7]: normal | Urine haemoglobin [2, 7]: Negative | Urine ketones [2, 7]: Negative | Urine nitrite [2, 7]: Negative | Urine protein [2, 7]: Negative | Urine urobilinogen [2, 7]: Normal
Sequence: RVYIHPFHL [DAA-I, Des-aspartate-angiotensin I]
Blood pressure, diastolic ([1]; 0.08 mg/kg single oral dose): 68 ± 5 mmHg | Blood pressure, systolic ([1]; 0.08 mg/kg single oral dose): 120 ± 4 mmHg | Blood pressure, diastolic ([1]; 0.7 mg/kg single oral dose): 67 ± 7 mmHg | Blood pressure, systolic ([1]; 0.7 mg/kg single oral dose): 114 ± 7 mmHg | ECGs (Safety and tolerability): normal | Time to degradation by plasma enzymes [3]: 2 to 5 min | Transport across Caco-2 monolayer (Caco-2 monolayer): cross the Caco-2 monolayer via passive diffusion
